Reference: ChEMBL document CHEMBL4229410, “Facile construction of fused benzimidazole-isoquinolinones that induce cell-cycle arrest and apoptosis in colorectal cancer cells” (Bioorg Med Chem, 2018)

Key:
[1] = biological target: T1, Mitogen-activated protein kinase 3 (Homo sapiens, UniProt P27361); experiment: Inhibition of full length human ERK1 (M1 to P379 residues) expressed in bacterial expression system assessed as residual activity at 5 uM by KINOMEscan assay relative to control
[2] = biological target: Serine/threonine-protein kinase PAK 4 (Homo sapiens, UniProt O96013); experiment: Inhibition of partial length human PAK4 (Q144 to R438 residues) expressed in bacterial expression system assessed as residual activity at 5 uM by KINOMEscan assay relative to control
[3] = biological target: Serine/threonine-protein kinase B-raf (Homo sapiens, UniProt P15056, V600E); experiment: Binding affinity to human BRAF (S429 to E741 residues) V600E mutant expressed in mammalian expression system by KINOMEscan assay
[4] = biological target: Serine/threonine-protein kinase PAK 2 (Homo sapiens, UniProt Q13177); experiment: Binding affinity to partial length human PAK2 (P151 to R525 residues) expressed in bacterial expression system by KINOMEscan assay
[5] = biological target: Serine/threonine-protein kinase DCLK1 (Homo sapiens, UniProt O15075); experiment: Binding affinity to partial length human DCAMKL1 (L270 to A662 residues) expressed in mammalian expression system by KINOMEscan assay
[6] = test system: Serine/threonine-protein kinase B-raf (Homo sapiens), P15056 [V600E]; experiment: Inhibition of human BRAF (S429 to E741 residues) V600E mutant expressed in mammalian expression system assessed as residual activity at 5 uM by KINOMEscan assay relative to control
Chain of Serine/threonine-protein kinase B-raf (Homo sapiens), P15056 [V600E] (P15056 whole entry V600E, the tested form may be a part): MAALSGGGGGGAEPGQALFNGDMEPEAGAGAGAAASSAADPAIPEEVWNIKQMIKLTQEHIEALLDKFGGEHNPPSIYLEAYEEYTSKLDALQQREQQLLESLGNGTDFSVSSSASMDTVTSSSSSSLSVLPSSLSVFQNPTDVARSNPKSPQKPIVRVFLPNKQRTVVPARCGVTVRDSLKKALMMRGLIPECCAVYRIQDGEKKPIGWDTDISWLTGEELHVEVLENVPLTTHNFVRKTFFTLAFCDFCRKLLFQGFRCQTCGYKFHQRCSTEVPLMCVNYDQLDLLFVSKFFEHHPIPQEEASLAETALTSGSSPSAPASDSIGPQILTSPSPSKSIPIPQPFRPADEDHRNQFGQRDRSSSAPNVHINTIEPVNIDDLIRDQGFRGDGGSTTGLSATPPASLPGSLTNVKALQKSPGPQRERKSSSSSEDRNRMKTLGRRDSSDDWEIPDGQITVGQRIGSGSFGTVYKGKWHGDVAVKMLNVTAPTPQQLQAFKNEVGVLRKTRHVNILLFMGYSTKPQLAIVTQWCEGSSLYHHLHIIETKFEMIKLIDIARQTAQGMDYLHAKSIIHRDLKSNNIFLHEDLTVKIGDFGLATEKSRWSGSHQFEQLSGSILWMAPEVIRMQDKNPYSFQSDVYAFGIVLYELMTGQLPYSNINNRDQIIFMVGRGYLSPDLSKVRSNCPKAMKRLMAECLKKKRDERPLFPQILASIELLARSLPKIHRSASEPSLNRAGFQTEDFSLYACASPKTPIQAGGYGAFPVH

[7] = biological target: Serine/threonine-protein kinase Chk1 (Homo sapiens, UniProt O14757); experiment: Binding affinity to human CHEK1 (M1 to G289 residues) expressed in bacterial expression system by KINOMEscan assay
Chain of Serine/threonine-protein kinase Chk1 (O14757 whole entry, the tested form may be a part): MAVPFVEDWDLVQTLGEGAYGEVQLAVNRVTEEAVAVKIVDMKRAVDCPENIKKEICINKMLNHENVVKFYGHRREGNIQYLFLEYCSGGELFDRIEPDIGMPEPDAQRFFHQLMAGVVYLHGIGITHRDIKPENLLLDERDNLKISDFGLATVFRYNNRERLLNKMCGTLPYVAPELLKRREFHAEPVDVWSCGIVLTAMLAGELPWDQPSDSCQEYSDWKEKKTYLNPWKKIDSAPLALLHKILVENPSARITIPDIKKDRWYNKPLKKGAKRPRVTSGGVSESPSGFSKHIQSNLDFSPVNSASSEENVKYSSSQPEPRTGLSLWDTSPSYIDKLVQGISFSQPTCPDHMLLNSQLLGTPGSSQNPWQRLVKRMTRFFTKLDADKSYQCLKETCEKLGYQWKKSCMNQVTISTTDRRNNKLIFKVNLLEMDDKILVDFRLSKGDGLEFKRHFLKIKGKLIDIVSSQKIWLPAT

[8] = biological target: T1, Mitogen-activated protein kinase 3; experiment: Binding affinity to full length human ERK1 (M1 to P379 residues) expressed in bacterial expression system by KINOMEscan assay
[9] = biological target: Proto-oncogene tyrosine-protein kinase Src (Homo sapiens, UniProt P12931); experiment: Binding affinity to human SRC (L240 to L536 residues) expressed in bacterial expression system by KINOMEscan assay
[10] = biological target: Inhibitor of nuclear factor kappa-B kinase subunit beta (Homo sapiens) (UniProt O14920); experiment: Inhibition of full length human IKKbeta (M1 to S756 residues) expressed in mammalian expression system assessed as residual activity at 5 uM by KINOMEscan assay relative to control
Chain of Inhibitor of nuclear factor kappa-B kinase subunit beta (Homo sapiens) (O14920 whole entry, the tested form may be a part): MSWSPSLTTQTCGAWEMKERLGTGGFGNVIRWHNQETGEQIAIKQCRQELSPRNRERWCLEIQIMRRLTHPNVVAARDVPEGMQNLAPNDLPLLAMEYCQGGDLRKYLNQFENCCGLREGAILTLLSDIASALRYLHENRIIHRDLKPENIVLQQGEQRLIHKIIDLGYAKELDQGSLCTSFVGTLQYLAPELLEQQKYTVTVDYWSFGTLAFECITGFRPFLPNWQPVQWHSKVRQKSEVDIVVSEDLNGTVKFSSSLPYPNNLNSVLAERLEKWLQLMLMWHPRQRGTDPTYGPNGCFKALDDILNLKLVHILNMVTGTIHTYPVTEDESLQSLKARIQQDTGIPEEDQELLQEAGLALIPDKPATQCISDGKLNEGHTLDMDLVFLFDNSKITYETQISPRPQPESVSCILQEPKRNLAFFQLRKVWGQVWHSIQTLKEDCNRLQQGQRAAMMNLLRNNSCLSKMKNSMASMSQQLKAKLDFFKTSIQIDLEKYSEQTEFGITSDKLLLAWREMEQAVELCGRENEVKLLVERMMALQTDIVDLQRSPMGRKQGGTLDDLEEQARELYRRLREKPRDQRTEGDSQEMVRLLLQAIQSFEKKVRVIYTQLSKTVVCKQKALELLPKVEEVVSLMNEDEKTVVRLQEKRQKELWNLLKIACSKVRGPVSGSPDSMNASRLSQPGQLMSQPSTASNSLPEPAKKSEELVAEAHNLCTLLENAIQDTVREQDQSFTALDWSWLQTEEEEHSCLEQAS

[11] = biological target: Mitogen-activated protein kinase 14 (Homo sapiens, UniProt Q16539); experiment: Binding affinity to full length human p38alpha (M1 to S360 residues) expressed in bacterial expression system by KINOMEscan assay
[12] = biological target: Dual specificity mitogen-activated protein kinase kinase 1 (Homo sapiens, UniProt Q02750); experiment: Binding affinity to full length human MEK1 (M1 to V393 residues) expressed in mammalian expression system by KINOMEscan assay
[13] = biological target: Vascular endothelial growth factor receptor 2 (Homo sapiens, UniProt P35968); experiment: Inhibition of human VEGFR2 (R787 to P1253 residues) expressed in mammalian expression system assessed as residual activity at 5 uM by KINOMEscan assay relative to control
[14] = biological target: Atypical kinase COQ8A, mitochondrial (Homo sapiens, UniProt Q8NI60); experiment: Binding affinity to full length human ADCK3 (M280 to Q647 residues) expressed in bacterial expression system by KINOMEscan assay
Chain of Atypical kinase COQ8A, mitochondrial (Q8NI60 whole entry, the tested form may be a part): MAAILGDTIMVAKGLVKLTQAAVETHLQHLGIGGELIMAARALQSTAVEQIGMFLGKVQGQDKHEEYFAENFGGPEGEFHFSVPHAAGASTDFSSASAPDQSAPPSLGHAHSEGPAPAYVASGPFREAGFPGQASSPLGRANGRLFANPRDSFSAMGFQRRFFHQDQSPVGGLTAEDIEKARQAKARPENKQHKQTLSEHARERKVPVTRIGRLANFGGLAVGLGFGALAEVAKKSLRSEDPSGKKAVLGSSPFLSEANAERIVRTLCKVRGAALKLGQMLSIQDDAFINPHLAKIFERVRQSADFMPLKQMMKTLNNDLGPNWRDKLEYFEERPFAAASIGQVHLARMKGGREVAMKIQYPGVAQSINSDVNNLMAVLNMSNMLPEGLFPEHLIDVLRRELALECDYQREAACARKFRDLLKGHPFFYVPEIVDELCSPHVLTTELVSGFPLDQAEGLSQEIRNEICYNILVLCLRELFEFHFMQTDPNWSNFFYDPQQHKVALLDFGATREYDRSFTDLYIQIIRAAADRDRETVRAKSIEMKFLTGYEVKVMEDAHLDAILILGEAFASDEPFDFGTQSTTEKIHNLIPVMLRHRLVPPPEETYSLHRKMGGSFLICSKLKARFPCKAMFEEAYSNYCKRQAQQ

[15] = biological target: Mitogen-activated protein kinase kinase kinase 9 (Homo sapiens, UniProt P80192); experiment: Inhibition of human MLK1 (V88 to W426 residues) expressed in bacterial expression system assessed as residual activity at 5 uM by KINOMEscan assay relative to control
[16] = biological target: Cyclin-dependent kinase 16 (Homo sapiens, UniProt Q00536); experiment: Inhibition of human PCTK1 (G160 to A474 residues) expressed in mammalian expression system assessed as residual activity at 5 uM by KINOMEscan assay relative to control
[17] = biological target: Insulin receptor (Homo sapiens, UniProt P06213); experiment: Binding affinity to human INSR (P997 to E1318 residues) expressed in mammalian expression system by KINOMEscan assay
Chain of Insulin receptor (P06213 28-758 limits assumed): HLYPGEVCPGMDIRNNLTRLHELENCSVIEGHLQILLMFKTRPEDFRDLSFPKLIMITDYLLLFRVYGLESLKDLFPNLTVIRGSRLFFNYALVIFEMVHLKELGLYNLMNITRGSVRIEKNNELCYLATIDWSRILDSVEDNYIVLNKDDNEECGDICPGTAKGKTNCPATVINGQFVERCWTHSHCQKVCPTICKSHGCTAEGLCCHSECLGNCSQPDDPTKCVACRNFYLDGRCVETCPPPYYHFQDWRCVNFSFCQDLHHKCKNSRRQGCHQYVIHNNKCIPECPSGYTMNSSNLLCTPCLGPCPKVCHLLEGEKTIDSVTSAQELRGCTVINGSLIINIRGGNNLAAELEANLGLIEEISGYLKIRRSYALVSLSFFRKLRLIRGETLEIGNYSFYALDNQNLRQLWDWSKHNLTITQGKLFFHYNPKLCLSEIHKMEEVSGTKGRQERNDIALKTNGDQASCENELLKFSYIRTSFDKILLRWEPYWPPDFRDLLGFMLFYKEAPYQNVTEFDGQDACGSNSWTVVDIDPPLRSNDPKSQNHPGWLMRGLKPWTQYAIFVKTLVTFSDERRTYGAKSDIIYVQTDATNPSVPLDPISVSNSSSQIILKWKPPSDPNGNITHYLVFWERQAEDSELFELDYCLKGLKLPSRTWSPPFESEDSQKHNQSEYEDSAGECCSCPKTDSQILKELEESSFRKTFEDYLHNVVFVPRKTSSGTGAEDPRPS
Chain of Insulin receptor (P06213 763-1382 limits assumed): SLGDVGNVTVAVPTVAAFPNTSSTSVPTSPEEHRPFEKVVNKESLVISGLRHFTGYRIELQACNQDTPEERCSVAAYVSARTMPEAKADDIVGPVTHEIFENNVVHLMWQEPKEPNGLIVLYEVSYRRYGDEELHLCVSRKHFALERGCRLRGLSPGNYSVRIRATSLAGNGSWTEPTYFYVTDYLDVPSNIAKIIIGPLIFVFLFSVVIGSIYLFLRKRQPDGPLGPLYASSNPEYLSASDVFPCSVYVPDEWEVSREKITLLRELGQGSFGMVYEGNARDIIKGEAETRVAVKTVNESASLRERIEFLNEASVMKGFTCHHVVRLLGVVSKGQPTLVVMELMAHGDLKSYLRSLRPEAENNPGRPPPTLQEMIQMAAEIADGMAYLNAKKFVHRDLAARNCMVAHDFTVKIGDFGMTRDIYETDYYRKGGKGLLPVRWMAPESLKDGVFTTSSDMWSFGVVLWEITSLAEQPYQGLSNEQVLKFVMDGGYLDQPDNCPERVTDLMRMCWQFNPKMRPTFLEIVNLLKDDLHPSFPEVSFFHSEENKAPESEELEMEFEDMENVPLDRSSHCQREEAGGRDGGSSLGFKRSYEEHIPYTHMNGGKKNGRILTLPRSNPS

[18] = biological target: Serine/threonine-protein kinase B-raf (Homo sapiens, UniProt P15056); experiment: Binding affinity to human BRAF (S429 to E741 residues) expressed in mammalian expression system by KINOMEscan assay
Chain of Serine/threonine-protein kinase B-raf (Homo sapiens, UniProt P15056) (P15056 whole entry, the tested form may be a part): as the sequence (P15056 whole entry V600E, the tested form may be a part) above, with E600V counted along it

[19] = biological target: Ephrin type-A receptor 2 (Homo sapiens, UniProt P29317); experiment: Binding affinity to human EPHA2 (T593 to V891 residues) expressed in bacterial expression system by KINOMEscan assay
[20] = test system: HT-29; experiment: Induction of apoptosis in human HT-29 cells assessed as increase in apoptotic bodies after 48 hrs by Hoechst 33342 staining based fluorescence microscopic analysis; format: functional, cell-based
How it was run: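 HT29 cells in 24-well plates were treated at 0, 25, 50 or 75 μM for 48 h and fixed 20 min in 4% paraformaldehyde. After Hoechst 33342 staining for 15 min at 37 °C, apoptotic bodies and chromatin condensation were scored by fluorescence microscopy.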

[21] = test system: SW-620; experiment: Induction of apoptosis in human SW620 cells assessed as necrotic cells at 25 uM after 48 hrs by Annexin-V-FITC/propidium iodide staining based flow cytometry (reference value: 0.9%); format: functional
[22] = biological target: Activin receptor type-1B (Homo sapiens, UniProt P36896); experiment: Binding affinity to human ACVR1B (S187 to I505 residues) expressed in bacterial expression system by KINOMEscan assay
Chain of Activin receptor type-1B (P36896 whole entry, the tested form may be a part): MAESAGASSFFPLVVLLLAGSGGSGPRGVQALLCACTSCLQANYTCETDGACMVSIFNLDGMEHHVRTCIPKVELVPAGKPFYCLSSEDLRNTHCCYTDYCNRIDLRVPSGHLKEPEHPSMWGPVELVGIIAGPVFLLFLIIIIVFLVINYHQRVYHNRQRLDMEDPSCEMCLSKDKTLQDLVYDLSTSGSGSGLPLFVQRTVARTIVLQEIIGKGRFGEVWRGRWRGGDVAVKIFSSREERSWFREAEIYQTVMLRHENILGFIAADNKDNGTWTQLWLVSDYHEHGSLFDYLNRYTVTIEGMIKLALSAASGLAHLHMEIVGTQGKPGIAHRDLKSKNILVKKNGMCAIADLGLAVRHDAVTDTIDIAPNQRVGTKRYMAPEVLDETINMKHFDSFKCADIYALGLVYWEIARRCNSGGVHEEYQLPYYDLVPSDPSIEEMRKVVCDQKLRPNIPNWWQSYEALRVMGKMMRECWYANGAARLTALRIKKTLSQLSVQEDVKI

T1 sequence (P27361 whole entry, the tested form may be a part): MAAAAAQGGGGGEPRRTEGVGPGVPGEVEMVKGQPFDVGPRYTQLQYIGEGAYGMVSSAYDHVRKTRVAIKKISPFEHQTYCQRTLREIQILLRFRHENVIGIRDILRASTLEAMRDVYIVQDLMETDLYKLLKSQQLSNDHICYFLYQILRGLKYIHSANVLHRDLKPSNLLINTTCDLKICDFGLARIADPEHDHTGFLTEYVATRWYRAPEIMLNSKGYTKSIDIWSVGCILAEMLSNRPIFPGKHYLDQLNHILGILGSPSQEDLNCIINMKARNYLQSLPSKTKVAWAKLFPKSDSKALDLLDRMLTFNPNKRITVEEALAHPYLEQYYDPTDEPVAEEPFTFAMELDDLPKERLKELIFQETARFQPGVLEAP

CC(C)CN(C(=O)c1cccnc1)c1c2ccccc2c(=O)n2c1[nH]c1ccccc12
Activity [1]: 82% | Activity [2]: 82% | Kd [3]: ≥ 5 µM | Kd [4]: ≥ 5 µM | Kd [5]: ≥ 5 µM | Activity [6]: 100% | Kd [7]: ≥ 5 µM | Kd [8]: ≥ 5 µM | Kd [9]: ≥ 5 µM | Activity [10]: 93% | Kd [11]: ≥ 5 µM | Kd [12]: ≥ 5 µM | Activity [13]: 98% | Kd [14]: ≥ 5 µM | Activity [15]: 84% | Activity [16]: 95% | Kd [17]: ≥ 5 µM | Kd [18]: ≥ 5 µM | Kd [19]: ≥ 5 µM | Activity [20]: Dose-dependent effect | Activity [21]: 3.1% | Kd [22]: ≥ 5 µM
